Experimental data from different studies.
Protocols differ between the studies behind these lines.
Target: Mitogen-activated protein kinase 3 (MAPK3, Homo sapiens, UniProt P27361)

| SMILES | read-out | method | concentration | remaining binding |
| --- | --- | --- | --- | --- |
| COCCOc1nc(-c2ccc(Cl)nc2)nc2c1CN(C(=O)c1ncn3ccccc13)CC2 | cell-free assay | competition with immobilised ligand | 0.1 µM | 89% |
| CN(C)c1nccc(-c2cnc3ncccn23)n1 | binding | – | 1 µM | 100% |
| C[C@H](c1cccc(C#N)c1)n1cc(Cl)cc(C(N)=O)c1=N | cell-free assay | competition with immobilised ligand | 1 µM | 97% |
| F[C@@H]1CCN(c2nccc(-c3cnn4ncccc34)n2)C1 | binding | – | 1 µM | 85% |
| O=C(c1ccc(Nc2ncc(Cl)c(-c3cc4ccccc4s3)n2)cc1)N1CCC(N2CCCC2)CC1 | binding | competition with immobilised ligand | 1 µM | 97% |
| C[C@@H]1CCN(c2nccc(-c3cnn4ncccc34)n2)C1 | binding | – | 1 µM | 83% |
| O=C(Nc1c[nH]nc1C(=O)NC1CCNCC1)c1cc(F)cc(F)c1 | binding | competition with immobilised ligand | 1 µM | 100% |
| O=C(Nc1cccnn1)N1CC(C/C=C/c2cncc(Oc3ccc(C(F)(F)F)cn3)n2)C1 | cell-free assay | competition with immobilised ligand | 1 µM | 99% |
| CNC(=O)[C@@H]1CC[C@@H](n2c(-c3ccc4cnccc4c3)nc3ccc(C(=O)NCc4cccc(C(N)=O)c4)cc32)C1 | binding | competition with immobilised ligand | 1 µM | 100% |
| O=C(c1ccc(Nc2ncc(Cl)c(-c3ccc(Cl)s3)n2)cc1)N1CCC(N2CCCC2)CC1 | binding | competition with immobilised ligand | 1 µM | 98% |
| N#Cc1ccc(Nc2ccc3[nH]c(=O)[nH]c3c2)c(Cl)c1 | cell-free assay | competition with immobilised ligand | 1 µM | 95% |
| COc1cnc(Nc2cccc(S(N)(=O)=O)c2)nc1N1CCN(c2ccccc2)C(=O)C1 | binding | competition with immobilised ligand | 1 µM | 100% |
| O=C(NCCCN1CCOCC1)c1ccc(Nc2nccc(-c3cc4ccccc4s3)n2)cc1 | binding | competition with immobilised ligand | 1 µM | 100% |
| CC(C)(C)c1ccc(-c2nc(CBr)nn2-c2cccc(O)c2)cc1 | cell-free assay | competition with immobilised ligand | 10 µM | 91% |
| CCN1CCN(Cc2ccc(C(=O)Nc3ccc(C)c(Oc4ccc5c(c4)CC(=O)N5)c3)cc2C(F)(F)F)CC1 | binding | competition with immobilised ligand | 1 µM | 100% |
| c1cncc(-c2cccc(Nc3nccc(NC4CCCCC4)n3)c2)c1 | binding | competition with immobilised ligand | 10 µM | 100% |
| COc1ccnn2ncc(-c3ccnc(N(C)C)n3)c12 | binding | – | 1 µM | 92% |
| C[C@@H]1CN(c2ccc3ncc(-c4ccc5[nH]nc(C6CC6)c5c4)n3n2)C[C@H](C)O1 | binding | competition with immobilised ligand | 50 nM | 100% |
| CO[C@@H](C)c1c(Nc2ccc([C@H](N(C)C(=O)C3CCS(=O)(=O)CC3)C(F)(F)F)cc2)cnc2cc(Cl)nn12 | cell-free assay | competition with immobilised ligand | 1 µM | 100% |
| FC(F)(F)Oc1cccc(-c2cnc3ccc(-c4ccncc4)nn23)c1 | cell-free assay | competition with immobilised ligand | 5 µM | 88% |
| COc1cccc(CNC(=O)c2nc3scc(COCc4ccc(C(=O)O)cc4)c3c(=O)[nH]2)c1 | cell-free assay | competition with immobilised ligand | 1 µM | 100% |
| CN(C)c1ncc(F)c(-c2cnn3ncccc23)n1 | binding | – | 1 µM | 91% |
| c1ccc(N2CCN(Cc3nc4ccccc4[nH]3)CC2)nc1 | binding | competition with immobilised ligand | 1 µM | 100% |
| N[C@@H]1CCN(c2nccc(-c3cnn4ncccc34)n2)C1 | binding | – | 1 µM | 91% |
| Cc1c(NC(=O)c2cc(C(N)=O)nc3cc(F)ccc23)c(C(F)(F)F)nn1Cc1ccc(C(C)(C)C)cc1 | cell-free assay | competition with immobilised ligand | 1 µM | 100% |
| CN(CCCC(F)(F)F)c1nccc(-c2cnn3ncccc23)n1 | binding | – | 1 µM | 97% |
